Experimental data from ChEMBL document CHEMBL1121573, “2-(Aminomethyl)phenols, a new class of saluretic agents. 1. Effects of nuclear substitution” (J Med Chem, 1980).

Tests used:
[1] = system: Canis familiaris; test: Compound administered intravenously at a dose of 5 mg/kg was evaluated for salidiuretic activity measured as sodium ion excretion in Dog; Value ranges from 400-599; type: ADME, organism-based, Canis lupus familiaris, Urine; set-up: dose 5 mg/kg, route intravenous; conditions: in vivo, iv
Procedure, shortened: (§1)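 Conditioned female mongrel dogs, postabsorptive, water-loaded (500 mL po) 1 h before sodium pentobarbital anesthesia (30 mg/kg iv). Bladder catheter; creatinine 4 g sc; phosphate–mannitol buffer pH 7.4 infused (3.0 mL/min) throughout. […] Urine Na+ measured; response scored 0–6.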

[2] = Evaluated for salidiuretic activity measured as sodium ion excretion in Rat, administered orally at a dose of 16.5 mg/kg; type: organism-based; set-up: dose 16.5 mg/kg; conditions: Urine
Procedure, shortened: (§2)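 Female Charles-River rats (150–170 g), overnight on sugar diet with water ad libitum. Compound dissolved in DMF, diluted with water containing Tween 80 (final 4% DMF), given po in 5.0 mL; concurrent vehicle placebo. Three rats per metabolism cage; 0–5 h urine analysed for Na+, K+, Cl-. Values: mequiv × 100 per cage, geometric means of three cages per dose; scored 0–6 by Na+.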

[3] = Compound administered orally at a dose of 5 mg/kg was evaluated for salidiuretic activity measured as sodium ion excretion in Rat; type: organism-based; set-up: dose 5 mg/kg; conditions: Urine; procedure, shortened: as §2
[4] = system: Rattus norvegicus; test: Evaluated for salidiuretic activity measured as sodium ion excretion in Rat, administered orally at a dose of 50 mg/kg; type: functional, Urine; set-up: unit not given beside the values; conditions: route oral; procedure, shortened: as §2
[5] = system: Canis familiaris; test: Compound administered intravenously was evaluated for salidiuretic activity measured as sodium ion excretion in Dog; Value ranges from 100-249; type: ADME, organism-based, Canis lupus familiaris, Urine; conditions: in vivo, iv; procedure, shortened: as §1
[6] = system: Canis familiaris; test: Compound administered intravenously was evaluated for salidiuretic activity measured as sodium ion excretion in Dog; type: ADME, organism-based, Canis lupus familiaris, Urine; set-up: unit not given beside the values; conditions: in vivo, iv; procedure, shortened: as §1
[7] = system: Canis familiaris; test: Compound administered intravenously was evaluated for salidiuretic activity measured as sodium ion excretion in Dog; Value ranges from 400-599; type: ADME, organism-based, Canis lupus familiaris, Urine; conditions: in vivo, iv; procedure, shortened: as §1
[8] = system: Rattus norvegicus; test: Compound administered orally at a dose of 1 mg/kg was evaluated for salidiuretic activity measured as sodium ion excretion in Rat; conditions: in vivo, po
[9] = system: Canis familiaris; test: Compound administered intravenously at a dose of 5 mg/kg was evaluated for salidiuretic activity measured as sodium ion excretion in Dog; Value ranges from 600-799; type: ADME, organism-based, Canis lupus familiaris, Urine; set-up: dose 5 mg/kg, route intravenous; unit not given beside the values; conditions: in vivo, iv; procedure, shortened: as §1
[10] = system: Canis familiaris; test: Compound administered intravenously at a dose of 5 mg/kg was evaluated for salidiuretic activity measured as sodium ion excretion in Dog; Value ranges from 600- 799; type: ADME, organism-based, Canis lupus familiaris, Urine; set-up: dose 5 mg/kg, route intravenous; conditions: in vivo, iv; procedure, shortened: as §1
[11] = system: Rattus norvegicus; test: Compound administered orally at a dose of 81 mg/kg was evaluated for salidiuretic activity measured as sodium ion excretion in Rat; type: ADME, organism-based, Urine; set-up: dose 81 mg/kg, route oral; unit not given beside the values; conditions: in vivo, po; procedure, shortened: as §2

| SMILES | Diuretic activity [2] | Diuretic activity [3] | Diuretic activity [4] | also measured |
| --- | --- | --- | --- | --- |
| Cl.NCc1c(O)c(C(F)(F)F)cc(Cl)c1Cl | 2.7 | 1.4 | 3.3 | Diuretic activity [1]: 400 |
| CC(C)Cc1cc(Cl)c(O)c(CN)c1.Cl | 1.4 | 0.5 | 2.4 | Diuretic activity [1]: 400 |
| Cc1c(Cl)cc(C(C)C)c(O)c1CN.Cl |  |  |  | Diuretic activity [5]: 100 |
| Br.Cc1c(C)c(Cl)c(Cl)c(CN)c1O |  |  |  | Diuretic activity [6]: > 900 |
| Cl.NCc1cc(C2CCCCC2)cc(Cl)c1O |  |  |  | Diuretic activity [7]: 400 |
| Cc1c(Cl)c(C)c(CN)c(O)c1Br.Cl |  |  |  | Diuretic activity [6]: > 900 |
| CC(C)c1cc(I)c(O)c(CN)c1.Cl | 3.3 | 2.6 | 3.6 | Diuretic activity [8]: 0.7; Diuretic activity [9]: 600 |
| CCCc1cc(I)c(O)c(CN)c1.Cl | 0.6 | 0.4 | 1.8 | Diuretic activity [10]: 600; Diuretic activity [11]: 2.4 |
